ChEMBL document CHEMBL4689842, “EUbOPEN Chemogenomics Library wave 1” (2021)

System: U2OS
Assay: Multiplex assay against U2OS
Assay type: toxicity, cell-based
Conditions: human
Summary of the method: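 At seeding, live cells were stained with Hoechst33342, BioTracker Green Microtubule Cytoskeleton Dye, MitoTracker Red and Annexin V Alexa Fluor 680. After compound addition they were imaged on a CQ1 microscope at 37°C and 5% CO2, and CellPathfinder machine-learning gating sorted them into Hoechst high-intensity objects or normal cells, with normal cells further split into healthy, pyknosed or fragmented nuclei and pyknosed cells into mitotic or apoptotic. Tubulin, mitochondrial-mass and membrane-permeability phenotypes are given as per cents of cells with healthy nuclei.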

[1] = 12 h, 1 µM, compound concentration 1 uM, replicate 1
[2] = 12 h, 1 µM, compound concentration 1 uM, replicate 2
[3] = 12 h, 10 µM, compound concentration 10 uM, replicate 1
[4] = 12 h, 10 µM, compound concentration 10 uM, replicate 2
[5] = 24 h, 1 µM, compound concentration 1 uM, replicate 1
[6] = 24 h, 1 µM, compound concentration 1 uM, replicate 2
[7] = 24 h, 10 µM, compound concentration 10 uM, replicate 1
[8] = 24 h, 10 µM, compound concentration 10 uM, replicate 2
[9] = 48 h, 1 µM, compound concentration 1 uM, replicate 1
[10] = 48 h, 1 µM, compound concentration 1 uM, replicate 2
[11] = 48 h, 10 µM, compound concentration 10 uM, replicate 1
[12] = 48 h, 10 µM, compound concentration 10 uM, replicate 2

SMILES: C=CC(=O)Nc1cccc(Oc2nc(Nc3ccc(N4CCN(C)CC4)cc3OC)ncc2Cl)c1
- Population Apoptotic (%) [1]: 67%
- Population Fragmented Nuclei (%) [1]: 27%
- Population Healthy Nuclei (%) [1]: 36%
- Population Hoechst High Intensity Objects (%) [1]: 8%
- Population Membrane Permeable-Phenotype (%) [1]: 17%
- Population Mitochondria Different-Phenotype (%) [1]: 74%
- Population Mitotic Cells (%) [1]: 32%
- Population Normal (%) [1]: 92%
- Population Pyknosed Nuclei (%) [1]: 36%
- Population Tubulin-Different-Phenotype (%) [1]: 96%
- Total Cell Count [1]: 140
- Population Apoptotic (%) [2]: 73%
- Population Fragmented Nuclei (%) [2]: 32%
- Population Healthy Nuclei (%) [2]: 26%
- Population Hoechst High Intensity Objects (%) [2]: 13%
- Population Membrane Permeable-Phenotype (%) [2]: 19%
- Population Mitochondria Different-Phenotype (%) [2]: 80%
- Population Mitotic Cells (%) [2]: 26%
- Population Normal (%) [2]: 86%
- Population Pyknosed Nuclei (%) [2]: 41%
- Population Tubulin-Different-Phenotype (%) [2]: 100%
- Total Cell Count [2]: 107
- Population Apoptotic (%) [3]: 58%
- Population Fragmented Nuclei (%) [3]: 5%
- Population Healthy Nuclei (%) [3]: 82%
- Population Hoechst High Intensity Objects (%) [3]: 1%
- Population Membrane Permeable-Phenotype (%) [3]: 35%
- Population Mitochondria Different-Phenotype (%) [3]: 7%
- Population Mitotic Cells (%) [3]: 41%
- Population Normal (%) [3]: 98%
- Population Pyknosed Nuclei (%) [3]: 12%
- Population Tubulin-Different-Phenotype (%) [3]: 21%
- Total Cell Count [3]: 152
- Population Apoptotic (%) [4]: 25%
- Population Fragmented Nuclei (%) [4]: 16%
- Population Healthy Nuclei (%) [4]: 79%
- Population Hoechst High Intensity Objects (%) [4]: 13%
- Population Membrane Permeable-Phenotype (%) [4]: 43%
- Population Mitochondria Different-Phenotype (%) [4]: 16%
- Population Mitotic Cells (%) [4]: 75%
- Population Normal (%) [4]: 86%
- Population Pyknosed Nuclei (%) [4]: 4%
- Population Tubulin-Different-Phenotype (%) [4]: 22%
- Total Cell Count [4]: 113
- Population Apoptotic (%) [5]: 91%
- Population Fragmented Nuclei (%) [5]: 21%
- Population Hoechst High Intensity Objects (%) [5]: 12%
- Population Membrane Permeable-Phenotype (%) [5]: 70%
- Population Mitochondria Different-Phenotype (%) [5]: 100%
- Population Mitotic Cells (%) [5]: 8%
- Population Normal (%) [5]: 87%
- Population Pyknosed Nuclei (%) [5]: 61%
- Total Cell Count [5]: 160
- Population Apoptotic (%) [6]: 92%
- Population Fragmented Nuclei (%) [6]: 35%
- Population Healthy Nuclei (%) [6]: 17%
- Population Hoechst High Intensity Objects (%) [6]: 14%
- Population Membrane Permeable-Phenotype (%) [6]: 93%
- Population Mitochondria Different-Phenotype (%) [6]: 93%
- Population Mitotic Cells (%) [6]: 7%
- Population Normal (%) [6]: 85%
- Population Pyknosed Nuclei (%) [6]: 47%
- Population Tubulin-Different-Phenotype (%) [6]: 100%
- Total Cell Count [6]: 131
- Population Apoptotic (%) [7]: 62%
- Population Fragmented Nuclei (%) [7]: 5%
- Population Healthy Nuclei (%) [7]: 89%
- Population Hoechst High Intensity Objects (%) [7]: 3%
- Population Membrane Permeable-Phenotype (%) [7]: 29%
- Population Mitochondria Different-Phenotype (%) [7]: 9%
- Population Mitotic Cells (%) [7]: 37%
- Population Normal (%) [7]: 96%
- Population Pyknosed Nuclei (%) [7]: 5%
- Population Tubulin-Different-Phenotype (%) [7]: 18%
- Total Cell Count [7]: 182
- Population Apoptotic (%) [8]: 66%
- Population Fragmented Nuclei (%) [8]: 10%
- Population Healthy Nuclei (%) [8]: 84%
- Population Hoechst High Intensity Objects (%) [8]: 16%
- Population Membrane Permeable-Phenotype (%) [8]: 27%
- Population Mitochondria Different-Phenotype (%) [8]: 17%
- Population Mitotic Cells (%) [8]: 33%
- Population Normal (%) [8]: 83%
- Population Tubulin-Different-Phenotype (%) [8]: 17%
- Total Cell Count [8]: 120

SMILES: C=CC(=O)Nc1ccc2[nH]c(=O)n(C3CCN(Cc4ccc(-c5nc6cc[nH]c(=O)c6cc5-c5ccccc5)cc4)CC3)c2c1 [Borussertib]
- Population Apoptotic (%) [1]: 25%
- Population Fragmented Nuclei (%) [1]: 5%
- Population Healthy Nuclei (%) [1]: 91%
- Population Hoechst High Intensity Objects (%) [1]: 3%
- Population Membrane Permeable-Phenotype (%) [1]: 12%
- Population Mitochondria Different-Phenotype (%) [1]: 35%
- Population Mitotic Cells (%) [1]: 75%
- Population Normal (%) [1]: 96%
- Population Pyknosed Nuclei (%) [1]: 2%
- Population Tubulin-Different-Phenotype (%) [1]: 29%
- Total Cell Count [1]: 158
- Population Apoptotic (%) [2]: 28%
- Population Healthy Nuclei (%) [2]: 87%
- Population Hoechst High Intensity Objects (%) [2]: 14%
- Population Membrane Permeable-Phenotype (%) [2]: 11%
- Population Mitochondria Different-Phenotype (%) [2]: 21%
- Population Mitotic Cells (%) [2]: 71%
- Population Normal (%) [2]: 85%
- Population Pyknosed Nuclei (%) [2]: 6%
- Population Tubulin-Different-Phenotype (%) [2]: 23%
- Total Cell Count [2]: 124
- Population Apoptotic (%) [3]: 54%
- Population Fragmented Nuclei (%) [3]: 2%
- Population Healthy Nuclei (%) [3]: 84%
- Population Hoechst High Intensity Objects (%) [3]: 4%
- Population Membrane Permeable-Phenotype (%) [3]: 24%
- Population Mitochondria Different-Phenotype (%) [3]: 18%
- Population Mitotic Cells (%) [3]: 45%
- Population Normal (%) [3]: 95%
- Population Pyknosed Nuclei (%) [3]: 13%
- Population Tubulin-Different-Phenotype (%) [3]: 38%
- Total Cell Count [3]: 190
- Population Apoptotic (%) [4]: 60%
- Population Fragmented Nuclei (%) [4]: 6%
- Population Healthy Nuclei (%) [4]: 77%
- Population Hoechst High Intensity Objects (%) [4]: 8%
- Population Membrane Permeable-Phenotype (%) [4]: 33%
- Population Mitochondria Different-Phenotype (%) [4]: 28%
- Population Mitotic Cells (%) [4]: 40%
- Population Normal (%) [4]: 91%
- Population Pyknosed Nuclei (%) [4]: 15%
- Population Tubulin-Different-Phenotype (%) [4]: 32%
- Total Cell Count [4]: 104
- Population Apoptotic (%) [5]: 36%
- Population Fragmented Nuclei (%) [5]: 1%
- Population Healthy Nuclei (%) [5]: 93%
- Population Hoechst High Intensity Objects (%) [5]: 2%
- Population Membrane Permeable-Phenotype (%) [5]: 8%
- Population Mitochondria Different-Phenotype (%) [5]: 22%
- Population Mitotic Cells (%) [5]: 63%
- Population Normal (%) [5]: 97%
- Population Pyknosed Nuclei (%) [5]: 5%
- Population Tubulin-Different-Phenotype (%) [5]: 34%
- Total Cell Count [5]: 220
- Population Apoptotic (%) [6]: 37%
- Population Fragmented Nuclei (%) [6]: 9%
- Population Healthy Nuclei (%) [6]: 84%
- Population Hoechst High Intensity Objects (%) [6]: 7%
- Population Membrane Permeable-Phenotype (%) [6]: 10%
- Population Mitochondria Different-Phenotype (%) [6]: 29%
- Population Mitotic Cells (%) [6]: 62%
- Population Normal (%) [6]: 92%
- Population Pyknosed Nuclei (%) [6]: 6%
- Population Tubulin-Different-Phenotype (%) [6]: 28%
- Total Cell Count [6]: 137
- Population Apoptotic (%) [7]: 66%
- Population Fragmented Nuclei (%) [7]: 6%
- Population Healthy Nuclei (%) [7]: 85%
- Population Hoechst High Intensity Objects (%) [7]: 2%
- Population Membrane Permeable-Phenotype (%) [7]: 13%
- Population Mitochondria Different-Phenotype (%) [7]: 19%
- Population Mitotic Cells (%) [7]: 33%
- Population Normal (%) [7]: 97%
- Population Pyknosed Nuclei (%) [7]: 7%
- Population Tubulin-Different-Phenotype (%) [7]: 26%
- Total Cell Count [7]: 238
- Population Apoptotic (%) [8]: 83%
- Population Fragmented Nuclei (%) [8]: 12%
- Population Healthy Nuclei (%) [8]: 76%
- Population Hoechst High Intensity Objects (%) [8]: 13%
- Population Membrane Permeable-Phenotype (%) [8]: 21%
- Population Mitochondria Different-Phenotype (%) [8]: 28%
- Population Mitotic Cells (%) [8]: 16%
- Population Normal (%) [8]: 86%
- Population Pyknosed Nuclei (%) [8]: 11%
- Population Tubulin-Different-Phenotype (%) [8]: 22%
- Total Cell Count [8]: 121

SMILES: Cc1ccc(C)c(Oc2ccncc2C(=O)N2CCN(C3CC3)c3ccccc32)c1
- Population Apoptotic (%) [1]: 53%
- Population Fragmented Nuclei (%) [1]: 10%
- Population Healthy Nuclei (%) [1]: 77%
- Population Hoechst High Intensity Objects (%) [1]: 7%
- Population Normal (%) [1]: 92%
- Total Cell Count [1]: 135
- Population Apoptotic (%) [2]: 66%
- Population Healthy Nuclei (%) [2]: 75%
- Population Hoechst High Intensity Objects (%) [2]: 10%
- Population Normal (%) [2]: 89%
- Total Cell Count [2]: 73
- Population Apoptotic (%) [3]: 48%
- Population Fragmented Nuclei (%) [3]: 15%
- Population Healthy Nuclei (%) [3]: 61%
- Population Hoechst High Intensity Objects (%) [3]: 6%
- Population Mitotic Cells (%) [3]: 51%
- Population Normal (%) [3]: 93%
- Total Cell Count [3]: 132
- Population Apoptotic (%) [4]: 33%
- Population Fragmented Nuclei (%) [4]: 6%
- Population Healthy Nuclei (%) [4]: 72%
- Population Hoechst High Intensity Objects (%) [4]: 3%
- Population Normal (%) [4]: 96%
- Total Cell Count [4]: 59
- Population Apoptotic (%) [5]: 47%
- Population Fragmented Nuclei (%) [5]: 8%
- Population Healthy Nuclei (%) [5]: 76%
- Population Hoechst High Intensity Objects (%) [5]: 3%
- Population Mitotic Cells (%) [5]: 52%
- Population Normal (%) [5]: 96%
- Total Cell Count [5]: 137
- Population Apoptotic (%) [6]: 42%
- Population Fragmented Nuclei (%) [6]: 27%
- Population Healthy Nuclei (%) [6]: 60%
- Population Hoechst High Intensity Objects (%) [6]: 6%
- Population Normal (%) [6]: 93%
- Total Cell Count [6]: 71
- Population Apoptotic (%) [7]: 51%
- Population Healthy Nuclei (%) [7]: 50%
- Population Hoechst High Intensity Objects (%) [7]: 10%
- Population Mitotic Cells (%) [7]: 48%
- Population Normal (%) [7]: 89%
- Total Cell Count [7]: 152
- Population Apoptotic (%) [8]: 53%
- Population Healthy Nuclei (%) [8]: 66%
- Population Hoechst High Intensity Objects (%) [8]: 7%
- Population Normal (%) [8]: 92%
- Total Cell Count [8]: 65
- Population Apoptotic (%) [9]: 46%
- Population Fragmented Nuclei (%) [9]: 4%
- Population Healthy Nuclei (%) [9]: 82%
- Population Hoechst High Intensity Objects (%) [9]: 3%
- Population Mitotic Cells (%) [9]: 53%
- Population Normal (%) [9]: 96%
- Total Cell Count [9]: 139
- Population Apoptotic (%) [10]: 36%
- Population Fragmented Nuclei (%) [10]: 6%
- Population Healthy Nuclei (%) [10]: 79%
- Population Hoechst High Intensity Objects (%) [10]: 4%
- Population Mitotic Cells (%) [10]: 63%
- Population Normal (%) [10]: 95%
- Total Cell Count [10]: 69
- Population Apoptotic (%) [11]: 61%
- Population Fragmented Nuclei (%) [11]: 14%
- Population Healthy Nuclei (%) [11]: 42%
- Population Hoechst High Intensity Objects (%) [11]: 9%
- Population Mitotic Cells (%) [11]: 38%
- Population Normal (%) [11]: 90%
- Total Cell Count [11]: 213
- Population Apoptotic (%) [12]: 33%
- Population Fragmented Nuclei (%) [12]: 22%
- Population Healthy Nuclei (%) [12]: 55%
- Population Hoechst High Intensity Objects (%) [12]: 1%
- Population Normal (%) [12]: 98%
- Total Cell Count [12]: 83
